{"source": "ChEMBL document CHEMBL5303300", "about": "“EUbOPEN Chemogenomics Library - Multiplex” (2023)", "key": {"HEK-293T": {"tested_on": "HEK-293T", "experiment": "Multiplex assay against HEK293T", "assay_type": "toxicity, cell-based", "conditions": "human, number of replicates 2", "how_it_was_run": "(§1)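 Phenotypes for tubulin, mitochondrial mass and membrane permeability are expressed as per cents of healthy-nucleus cells. Cells were stained live at seeding with Hoechst33342, BioTracker Green Microtubule Cytoskeleton Dye, MitoTracker Red and Annexin V Alexa Fluor 680, then imaged after compound addition on a CQ1 microscope at 37°C and 5% CO2. Machine-learning gating in CellPathfinder separated Hoechst high-intensity objects from normal cells, divided normal cells by nuclear state (healthy, pyknosed, fragmented) and divided pyknosed cells into mitotic or apoptotic.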"}, "U2OS": {"tested_on": "U2OS", "experiment": "Multiplex assay against U2OS", "assay_type": "toxicity, cell-based", "conditions": "human, number of replicates 2", "how_it_was_run": "as §1"}, "[1]": {"conditions": "24 h, 1 µM, compound concentration 1 uM"}, "[2]": {"conditions": "24 h, 10 µM, compound concentration 10 uM"}, "[3]": {"conditions": "48 h, 1 µM, compound concentration 1 uM"}, "[4]": {"conditions": "48 h, 10 µM, compound concentration 10 uM"}, "[5]": {"conditions": "12 h, 1 µM, compound concentration 1 uM"}, "[6]": {"conditions": "12 h, 10 µM, compound concentration 10 uM"}}, "note": "Several values for one entry are separate records, joined by “and”; a condition that tells them apart may be missing. Identical values can stand only once.", "data": [{"compound": "O=C1CCCN1CCNc1nc(Nc2ccc(Cl)c(Cl)c2)ncc1C(F)(F)F", "values": [{"measurement": "Population Mitochondria Different-Phenotype (%)", "setting": "HEK-293T; [1]", "value": "5% and 4%"}, {"measurement": "Population Mitotic Cells (%)", "setting": "HEK-293T; [1]", "value": "42% and 46%"}, {"measurement": "Population Normal (%)", "setting": "HEK-293T; [1]", "value": "91% and 90%"}, {"measurement": "Population Pyknosed Nuclei (%)", "setting": "HEK-293T; [1]", "value": 10, "unit": "%"}, {"measurement": "Population Tubulin-Different-Phenotype (%)", "setting": "HEK-293T; [1]", "value": "32% and 31%"}, {"measurement": "Total Cell Count", "setting": "HEK-293T; [1]", "value": "951 and 1356"}, {"measurement": "Population Apoptotic (%)", "setting": "HEK-293T; [2]", "value": "56% and 71%"}, {"measurement": "Population Fragmented Nuclei (%)", "setting": "HEK-293T; [2]", "value": "7% and 5%"}, {"measurement": "Population Healthy Nuclei (%)", "setting": "HEK-293T; [2]", "value": "78% and 79%"}, {"measurement": "Population Hoechst High Intensity Objects (%)", "setting": "HEK-293T; [2]", "value": "8% and 7%"}, {"measurement": "Population Membrane Permeable-Phenotype (%)", "setting": "HEK-293T; [2]", "value": "5% and 3%"}, {"measurement": "Population Mitochondria Different-Phenotype (%)", "setting": "HEK-293T; [2]", "value": "13% and 8%"}, {"measurement": "Population Mitotic Cells (%)", "setting": "HEK-293T; [2]", "value": "43% and 28%"}, {"measurement": "Population Normal (%)", "setting": "HEK-293T; [2]", "value": "91% and 92%"}, {"measurement": "Population Pyknosed Nuclei (%)", "setting": "HEK-293T; [2]", "value": "13% and 15%"}, {"measurement": "Population Tubulin-Different-Phenotype (%)", "setting": "HEK-293T; [2]", "value": "39% and 36%"}, {"measurement": "Total Cell Count", "setting": "HEK-293T; [2]", "value": "751 and 650"}, {"measurement": "Population Apoptotic (%)", "setting": "HEK-293T; [3]", "value": "17% and 24%"}, {"measurement": "Population Fragmented Nuclei (%)", "setting": "HEK-293T; [3]", "value": "14% and 12%"}, {"measurement": "Population Healthy Nuclei (%)", "setting": "HEK-293T; [3]", "value": "82% and 83%"}, {"measurement": "Population Hoechst High Intensity Objects (%)", "setting": "HEK-293T; [3]", "value": "10% and 12%"}, {"measurement": "Population Membrane Permeable-Phenotype (%)", "setting": "HEK-293T; [3]", "value": "6% and 2%"}, {"measurement": "Population Mitochondria Different-Phenotype (%)", "setting": "HEK-293T; [3]", "value": 0, "unit": "%"}, {"measurement": "Population Mitotic Cells (%)", "setting": "HEK-293T; [3]", "value": "82% and 75%"}, {"measurement": "Population Normal (%)", "setting": "HEK-293T; [3]", "value": "89% and 87%"}, {"measurement": "Population Pyknosed Nuclei (%)", "setting": "HEK-293T; [3]", "value": 3, "unit": "%"}, {"measurement": "Population Tubulin-Different-Phenotype (%)", "setting": "HEK-293T; [3]", "value": "14% and 17%"}, {"measurement": "Total Cell Count", "setting": "HEK-293T; [3]", "value": "2336 and 2853"}, {"measurement": "Population Apoptotic (%)", "setting": "HEK-293T; [4]", "value": "23% and 27%"}, {"measurement": "Population Fragmented Nuclei (%)", "setting": "HEK-293T; [4]", "value": "11% and 9%"}, {"measurement": "Population Healthy Nuclei (%)", "setting": "HEK-293T; [4]", "value": "83% and 86%"}, {"measurement": "Population Hoechst High Intensity Objects (%)", "setting": "HEK-293T; [4]", "value": "8% and 5%"}, {"measurement": "Population Membrane Permeable-Phenotype (%)", "setting": "HEK-293T; [4]", "value": "5% and 4%"}, {"measurement": "Population Mitochondria Different-Phenotype (%)", "setting": "HEK-293T; [4]", "value": "2% and 3%"}, {"measurement": "Population Mitotic Cells (%)", "setting": "HEK-293T; [4]", "value": "76% and 72%"}, {"measurement": "Population Normal (%)", "setting": "HEK-293T; [4]", "value": "91% and 94%"}, {"measurement": "Population Pyknosed Nuclei (%)", "setting": "HEK-293T; [4]", "value": "5% and 4%"}, {"measurement": "Population Tubulin-Different-Phenotype (%)", "setting": "HEK-293T; [4]", "value": "16% and 28%"}, {"measurement": "Total Cell Count", "setting": "HEK-293T; [4]", "value": "1562 and 1106"}, {"measurement": "Population Apoptotic (%)", "setting": "U2OS; [5]", "value": "50% and 68%"}, {"measurement": "Population Fragmented Nuclei (%)", "setting": "U2OS; [5]", "value": "5% and 3%"}, {"measurement": "Population Healthy Nuclei (%)", "setting": "U2OS; [5]", "value": "70% and 91%"}, {"measurement": "Population Hoechst High Intensity Objects (%)", "setting": "U2OS; [5]", "value": 0, "unit": "%"}, {"measurement": "Population Membrane Permeable-Phenotype (%)", "setting": "U2OS; [5]", "value": "0% and 3%"}, {"measurement": "Population Mitochondria Different-Phenotype (%)", "setting": "U2OS; [5]", "value": "0% and 1%"}, {"measurement": "Population Mitotic Cells (%)", "setting": "U2OS; [5]", "value": "50% and 31%"}, {"measurement": "Population Normal (%)", "setting": "U2OS; [5]", "value": 100, "unit": "%"}, {"measurement": "Population Tubulin-Different-Phenotype (%)", "setting": "U2OS; [5]", "value": "91% and 81%"}, {"measurement": "Population Apoptotic (%)", "setting": "U2OS; [6]", "value": "100% and 57%"}, {"measurement": "Population Healthy Nuclei (%)", "setting": "U2OS; [6]", "value": "73% and 80%"}, {"measurement": "Population Hoechst High Intensity Objects (%)", "setting": "U2OS; [6]", "value": 0, "unit": "%"}, {"measurement": "Population Membrane Permeable-Phenotype (%)", "setting": "U2OS; [6]", "value": "7% and 5%"}, {"measurement": "Population Mitochondria Different-Phenotype (%)", "setting": "U2OS; [6]", "value": "7% and 0%"}, {"measurement": "Population Normal (%)", "setting": "U2OS; [6]", "value": "100% and 99%"}, {"measurement": "Population Pyknosed Nuclei (%)", "setting": "U2OS; [6]", "value": "5% and 13%"}, {"measurement": "Population Tubulin-Different-Phenotype (%)", "setting": "U2OS; [6]", "value": "64% and 50%"}, {"measurement": "Population Apoptotic (%)", "setting": "U2OS; [1]", "value": "100% and 73%"}, {"measurement": "Population Fragmented Nuclei (%)", "setting": "U2OS; [1]", "value": "0% and 3%"}, {"measurement": "Population Healthy Nuclei (%)", "setting": "U2OS; [1]", "value": 90, "unit": "%"}, {"measurement": "Population Hoechst High Intensity Objects (%)", "setting": "U2OS; [1]", "value": 0, "unit": "%"}, {"measurement": "Population Membrane Permeable-Phenotype (%)", "setting": "U2OS; [1]", "value": "0% and 2%"}, {"measurement": "Population Mitochondria Different-Phenotype (%)", "setting": "U2OS; [1]", "value": 0, "unit": "%"}, {"measurement": "Population Normal (%)", "setting": "U2OS; [1]", "value": 100, "unit": "%"}, {"measurement": "Population Pyknosed Nuclei (%)", "setting": "U2OS; [1]", "value": "9% and 5%"}, {"measurement": "Population Tubulin-Different-Phenotype (%)", "setting": "U2OS; [1]", "value": "96% and 79%"}, {"measurement": "Population Apoptotic (%)", "setting": "U2OS; [2]", "value": "70% and 80%"}, {"measurement": "Population Healthy Nuclei (%)", "setting": "U2OS; [2]", "value": "86% and 70%"}, {"measurement": "Population Hoechst High Intensity Objects (%)", "setting": "U2OS; [2]", "value": 0, "unit": "%"}, {"measurement": "Population Membrane Permeable-Phenotype (%)", "setting": "U2OS; [2]", "value": 3, "unit": "%"}, {"measurement": "Population Mitochondria Different-Phenotype (%)", "setting": "U2OS; [2]", "value": "1% and 0%"}, {"measurement": "Population Mitotic Cells (%)", "setting": "U2OS; [2]", "value": "29% and 20%"}, {"measurement": "Population Normal (%)", "setting": "U2OS; [2]", "value": 100, "unit": "%"}, {"measurement": "Population Pyknosed Nuclei (%)", "setting": "U2OS; [2]", "value": "10% and 12%"}, {"measurement": "Population Tubulin-Different-Phenotype (%)", "setting": "U2OS; [2]", "value": "57% and 35%"}, {"measurement": "Population Apoptotic (%)", "setting": "U2OS; [3]", "value": "71% and 84%"}, {"measurement": "Population Fragmented Nuclei (%)", "setting": "U2OS; [3]", "value": "8% and 3%"}, {"measurement": "Population Healthy Nuclei (%)", "setting": "U2OS; [3]", "value": "79% and 92%"}, {"measurement": "Population Hoechst High Intensity Objects (%)", "setting": "U2OS; [3]", "value": 0, "unit": "%"}, {"measurement": "Population Membrane Permeable-Phenotype (%)", "setting": "U2OS; [3]", "value": "0% and 1%"}, {"measurement": "Population Mitochondria Different-Phenotype (%)", "setting": "U2OS; [3]", "value": "2% and 0%"}, {"measurement": "Population Mitotic Cells (%)", "setting": "U2OS; [3]", "value": "28% and 15%"}, {"measurement": "Population Normal (%)", "setting": "U2OS; [3]", "value": 100, "unit": "%"}, {"measurement": "Population Pyknosed Nuclei (%)", "setting": "U2OS; [3]", "value": "12% and 4%"}, {"measurement": "Population Tubulin-Different-Phenotype (%)", "setting": "U2OS; [3]", "value": "95% and 87%"}, {"measurement": "Population Apoptotic (%)", "setting": "U2OS; [4]", "value": "86% and 75%"}, {"measurement": "Population Fragmented Nuclei (%)", "setting": "U2OS; [4]", "value": "5% and 6%"}, {"measurement": "Population Healthy Nuclei (%)", "setting": "U2OS; [4]", "value": "79% and 76%"}, {"measurement": "Population Hoechst High Intensity Objects (%)", "setting": "U2OS; [4]", "value": 0, "unit": "%"}, {"measurement": "Population Membrane Permeable-Phenotype (%)", "setting": "U2OS; [4]", "value": "4% and 2%"}, {"measurement": "Population Mitochondria Different-Phenotype (%)", "setting": "U2OS; [4]", "value": "0% and 2%"}, {"measurement": "Population Mitotic Cells (%)", "setting": "U2OS; [4]", "value": "13% and 25%"}, {"measurement": "Population Normal (%)", "setting": "U2OS; [4]", "value": "99% and 100%"}, {"measurement": "Population Pyknosed Nuclei (%)", "setting": "U2OS; [4]", "value": "14% and 17%"}, {"measurement": "Population Tubulin-Different-Phenotype (%)", "setting": "U2OS; [4]", "value": "67% and 47%"}]}]}
